An excerpt weighted towards active compounds, which were near 1.5% of everything screened.
CRFR2-BP antag – antagonists of CRF-BP/CRF-R2 complex, primary screen, cell-based, HEK293, calcium dye fluorescence, uHTS; 350,000 tested, 0.59% active; CRF-induced calcium fluorescence; inhibition, % at 11.8 µM; AID 588475, 2011;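 active = inhibition of the ligand-induced calcium signal above about 50% at the single tested concentration, limit read from the data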
PKA-R2B activ – activators of PKA-R2B holoenzyme, primary screen, biochemical, fluorescence polarization, Cy5-IP20, human | cAMP-dependent protein kinase catalytic subunit beta (Homo sapiens) + cAMP-dependent … | PKA-R2B holoenzyme dissociation; R2B truncated from residue 108, S112A mutant; 0% DMSO only, 100% 113 µM cGMP | activation, % at 11.4 µM | 340,000 tested, 0.079% active;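 active = activation above a cutoff set at the mean over all compounds plus 3 SD, cut at about 18% in these data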;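 note: higher means more holoenzyme dissociation and a rise in polarization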
Target sequence (P31323 whole entry, looked up, other chains not shown, the tested form may be a part): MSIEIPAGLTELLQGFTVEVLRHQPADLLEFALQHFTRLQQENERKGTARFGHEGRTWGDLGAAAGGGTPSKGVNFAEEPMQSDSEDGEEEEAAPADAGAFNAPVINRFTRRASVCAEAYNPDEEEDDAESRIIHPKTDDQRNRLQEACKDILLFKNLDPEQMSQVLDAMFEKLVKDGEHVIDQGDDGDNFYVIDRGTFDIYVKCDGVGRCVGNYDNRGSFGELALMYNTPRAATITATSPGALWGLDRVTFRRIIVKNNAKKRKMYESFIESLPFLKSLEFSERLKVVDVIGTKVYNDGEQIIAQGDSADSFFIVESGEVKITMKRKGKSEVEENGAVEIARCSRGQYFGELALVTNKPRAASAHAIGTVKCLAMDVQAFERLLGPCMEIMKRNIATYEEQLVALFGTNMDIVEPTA
PKA-R1A act – activators of PKA-R1A holoenzyme, primary screen, biochemical, fluorescence polarization, Cy5-IP20, bovine R1A, mouse PKAc; cAMP-dependent protein kinase type I-alpha regulatory subunit (Bos taurus) + …; activation, % at 11.4 µM; 340,000 tested, 0.083% active; PKA-R1A dissociation; scaled: DMSO 0%, 113 µM cGMP 100%;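 active = percent activation above the mean of all tested compounds plus 3 SD, cut at about 19% in these data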;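 note: higher means more PKAc released from R1A so a rise in polarization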
SIRT5 block – SIRT5 desuccinylase inhibitors, primary screen, biochemical, fluorescence imaging, single point, set 5; NAD-dependent protein deacylase sirtuin-5, mitochondrial (Homo sapiens), Q9NXA8; 330,000 tested, 1.1% active; inhibition, % at 15 µM; AID 652115, 2013; Purified SirT5, succinyl-peptide AMC, trypsin-coupled fluorescence; in the data active = inhibition above about 15%
S100A4 inh HTS – inhibitors of S100A4-myosin IIA peptide binding, primary screen, biochemical, fluorescence polarization, TAMRA-MyoIIA peptide; Protein S100-A4 (Homo sapiens), P26447; inhibition, % at 10.7 µM; 360,000 tested, 0.14% active; AID 652163, 2013;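 active = mean inhibition of at least 70% across replicates, with every replicate also reaching that level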
Target sequence (P26447 whole entry, looked up): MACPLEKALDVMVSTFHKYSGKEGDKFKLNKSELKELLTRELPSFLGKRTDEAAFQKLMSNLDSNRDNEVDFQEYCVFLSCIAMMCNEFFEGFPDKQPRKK
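Material: human S100A4 monomer with TAMRA-labelled myosin IIA peptide; buffer or medium: HEPES pH 7.2 with CaCl2, KCl, NaCl, DTT, Triton; compound dosing: one concentration per compound; schedule: 5 min incubation before reading; benchmarks: neutral control DMSO, positive control TFP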
Active calls of the source: *; . = no result shown; + = active, no number.

SMILES	CRFR2-BP antag	PKA-R2B activ	PKA-R1A act	SIRT5 block	S100A4 inh HTS
C[C@@H]1CN([C@@H](C)CO)C(=O)c2cc(C#CCN(C)C)cnc2O[C@@H]1CN(C)C(=O)Nc1cccc(F)c1	.	.	.	-1	9
Cc1ccc(S(=O)(=O)N(C)C[C@@H]2OCCCC[C@@H](C)Oc3ccc(NC(=O)NC4CCCCC4)cc3C(=O)N([C@@H](C)CO)C[C@@H]2C)cc1	.	.	.	15*	-3
COc1ccc(S(=O)(=O)N(C)C[C@H]2Oc3cc(C#CC4CCCC4)ccc3S(=O)(=O)N([C@H](C)CO)C[C@H]2C)cc1	.	.	.	5	6
CC(C)CC#Cc1cnc2c(c1)C(=O)N([C@H](C)CO)C[C@H](C)[C@@H](CN(C)Cc1ccccc1F)O2	.	.	.	5	-6
O=C(c1ccc(Cl)cc1)C1CCCN(C(=O)c2csnn2)C1 (stereo not drawn)	2	2	-1	112*	1
O=S(=O)(c1ccc(F)cc1)N1C[C@H]2[C@@H](c3ccccc31)[C@H](CO)N2Cc1ccccc1Cl	.	.	.	3	100*
CCCNC(=O)N1CC(=O)N2[C@@H](CO)[C@H](c3ccc(C#Cc4cccc(F)c4)cc3)[C@@H]2C1	.	.	.	-6	-11
Cc1ccc(CNC(=O)C2CCCN(S(=O)(=O)N3CC(C)CC(C)C3)C2)cc1 (stereo not drawn)	15	3	-6	20*	0
O=C(CCC(=O)OCc1ccc(C(=O)Oc2ccc(Cl)cc2)cc1)Nc1ccccc1	-2	0	-12	.	.
O=C(CCS(=O)(=O)c1ccc(Br)s1)NC1CCCC1	9	-5	-1	.	.
C[C@H](CO)N1C[C@H](C)[C@@H](CN(C)Cc2ccccn2)Oc2ncc(C#Cc3cccc(F)c3)cc2C1=O	.	.	.	-4	0
CC(=O)[C@@]1(O)Cc2c(O)c3c(c(O)c2[C@H](O[C@H]2C[C@H](N)[C@H](O)[C@H](C)O2)C1)C(=O)c1ccccc1C3=O	.	.	.	-3	+
C[C@@H]1CN([C@H](C)CO)C(=O)c2cc(NC(=O)C3CC3)ccc2O[C@@H]1CN(C)Cc1ccc(-c2ccccc2)cc1	.	.	.	7	-2
COCCNC(=O)C[C@@H]1CC[C@@H]2[C@@H](COc3ccc(NC(=O)COC)cc3C(=O)N2C)O1	.	.	.	-1	-10
CC1CCN(S(=O)(=O)c2ccc3c(c2)N(CC(=O)NCCCN2CCCC(C)C2)C(=O)CS3)CC1 (stereo not drawn)	-8	-1	-4	-7	-5
CO[C@@H](CN(C)Cc1nccs1)[C@H](C)CN([C@@H](C)CO)S(=O)(=O)c1ccc(F)cc1	.	.	.	-2	5
C[C@@H]1CCCCO[C@H](CN(C)S(=O)(=O)c2cccs2)[C@@H](C)CN([C@@H](C)CO)C(=O)c2cc(NS(=O)(=O)c3ccccc3)ccc2O1	.	.	.	1	5
O=C(Nc1ccc(F)cc1)N[C@H]1CC[C@H](CCNC(=O)c2ccccc2F)O[C@@H]1CO	.	.	.	2	-15
C[C@H]1CN([C@@H](C)CO)C(=O)c2cc(/C=C/c3ccccc3)cnc2O[C@@H]1CN(C)C(=O)c1ccccc1	.	.	.	-13	-17
COc1ccc(NC(=O)N(C)C[C@H]2Oc3ccc(NC(=O)C4CCCCC4)cc3C(=O)N([C@H](C)CO)C[C@H]2C)cc1	.	.	.	1	4
CN(CC(=O)Nc1cccc(Cl)c1)S(=O)(=O)c1ccc2c(c1)n(C)c(=O)c(=O)n2C	2	-7	-6	33*	0
Cc1nn(C)c(C)c1NC(=O)c1cc2nc(-c3ccco3)cc(C(F)(F)F)n2n1	134*	6	13	-2	-9
CCCNC(=O)C[C@@H]1CC[C@H]2[C@@H](COc3ccc(NC(=O)c4cccc(C(F)(F)F)c4)cc3C(=O)N2C)O1	.	.	.	-5	-27
CNC[C@H]1Oc2ncc(C#Cc3cccc(OC)c3)cc2C(=O)N([C@H](C)CO)C[C@H]1C	.	.	.	-5	-6
O=C(c1cccnc1)N1CC(=O)N2[C@H](CO)[C@@H](c3ccc(-c4ccccc4F)cc3)[C@H]2C1	.	.	.	-2	.
SMILES	CRFR2-BP antag	PKA-R2B activ	PKA-R1A act	SIRT5 block	S100A4 inh HTS
C=CCOc1c(CNc2cccc(C(=O)O)c2)cccc1OC	-9	2	-1	.	.
CCOC(=O)C1=CCN(S(=O)(=O)c2ccc(C)cc2)C1c1cccc(Br)c1 (stereo not drawn)	.	.	.	29*	-4
O=C(Nc1cccc(F)c1)N1CC(=O)N2[C@H](CO)[C@H](c3ccc(-c4ccc(F)cc4)cc3)[C@H]2C1	.	.	.	3	15
COc1cccc(NC(=O)N2CC3(C2)[C@H](c2ccccc2)[C@H](CO)N3C(=O)C2CC2)c1	.	.	.	3	9
CN1CCN(c2ccc(NC(=O)COc3ccccc3)cc2Cl)CC1	17	-10	5	-1	2
C[C@H]1CN([C@@H](C)CO)S(=O)(=O)c2ccc(C#Cc3ccccc3)cc2O[C@H]1CN(C)C(=O)C1CC1	.	.	.	4	0
Cc1ccnc(NC(=O)CCC(=O)N(Cc2ccco2)C(C(=O)NC(C)C)c2ccc(F)cc2)c1 (stereo not drawn)	14	-10	-4	100*	2
Cc1noc(NS(=O)(=O)c2ccc(N/C=C\C(=O)c3cccc4ccccc34)cc2)c1C	56*	-10	-11	-1	-10
COc1ccc(NC(=O)N(C)C[C@H]2Oc3ccc(N(C)C)cc3C(=O)N([C@@H](C)CO)C[C@@H]2C)cc1	.	.	.	0	103*
COCC#Cc1ccc([C@H]2[C@H](CO)N3C(=O)CN(C(=O)c4cccnc4)C[C@@H]23)cc1	.	.	.	0	-10
CC1(C)Cc2c(sc(/N=C/N3CCCC3)c2C#N)C(C)(C)N1	62*	3	3	.	.
CCn1c(SCC(=O)Nc2ccc(C(C)=O)cc2)nnc1C1CC1	8	-9	3	16*	-1
C[C@@H]1CN([C@H](C)CO)S(=O)(=O)c2ccc(C#CC3CCCC3)cc2O[C@H]1CN(C)Cc1cccnc1	.	.	.	17*	6
CO[C@H]1CN(C)C(=O)c2cc(NC(=O)C3CC3)ccc2OC[C@@H](C)N(Cc2ccccc2)C[C@@H]1C	.	.	.	-1	5
O=C1CC(Nc2cc(=O)[nH]c(=O)[nH]2)C(=O)N1c1ccccc1Cl (stereo not drawn)	82*	-3	-14	-1	-8
O=C(CSc1ccccc1)NN1C(=O)c2ccccc2C1=O	122*	-10	-4	-1	-7
CC(=O)Nc1ccc(NC(=O)c2sc3nc4n(c(=O)c3c2C)CCCCC4)cc1	-2	-7	-1	17*	2
Cc1ccccc1-c1ccc([C@@H]2[C@H](CO)N3CCCCN(C(=O)Nc4ccc(F)cc4)C[C@@H]23)cc1	.	.	.	17*	21

Screens as filed in PubChem BioAssay.
